Legend:
[1] = target: T1, Alkaline phosphatase, tissue-nonspecific isozyme (Bos taurus, UniProt P09487); test: Inhibition of bovine kidney non-specific alkaline phosphatase using CDP-star chemiluminescent substrate assessed as change in luminescence by spectrophotometric method
T1 sequence (P09487 whole entry): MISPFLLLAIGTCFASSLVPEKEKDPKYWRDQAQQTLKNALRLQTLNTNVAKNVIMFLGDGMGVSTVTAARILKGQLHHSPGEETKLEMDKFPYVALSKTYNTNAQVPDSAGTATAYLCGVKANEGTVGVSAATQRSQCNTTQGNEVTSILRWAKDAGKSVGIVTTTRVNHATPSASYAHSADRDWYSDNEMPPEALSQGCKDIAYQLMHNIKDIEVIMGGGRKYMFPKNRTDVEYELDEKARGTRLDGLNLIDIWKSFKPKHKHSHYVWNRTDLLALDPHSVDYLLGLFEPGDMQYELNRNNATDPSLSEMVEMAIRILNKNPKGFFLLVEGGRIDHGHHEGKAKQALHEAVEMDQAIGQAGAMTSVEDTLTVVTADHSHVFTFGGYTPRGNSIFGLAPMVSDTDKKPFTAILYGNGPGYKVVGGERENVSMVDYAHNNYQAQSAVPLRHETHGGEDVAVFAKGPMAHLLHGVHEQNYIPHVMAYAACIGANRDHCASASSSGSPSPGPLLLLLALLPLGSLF

[2] = target: Intestinal-type alkaline phosphatase (Bos taurus, UniProt P19111); test: Inhibition of calf intestinal alkaline phosphatase using CDP-star chemiluminescent substrate assessed as change in luminescence by spectrophotometric method
Chain of Intestinal-type alkaline phosphatase (P19111 whole entry): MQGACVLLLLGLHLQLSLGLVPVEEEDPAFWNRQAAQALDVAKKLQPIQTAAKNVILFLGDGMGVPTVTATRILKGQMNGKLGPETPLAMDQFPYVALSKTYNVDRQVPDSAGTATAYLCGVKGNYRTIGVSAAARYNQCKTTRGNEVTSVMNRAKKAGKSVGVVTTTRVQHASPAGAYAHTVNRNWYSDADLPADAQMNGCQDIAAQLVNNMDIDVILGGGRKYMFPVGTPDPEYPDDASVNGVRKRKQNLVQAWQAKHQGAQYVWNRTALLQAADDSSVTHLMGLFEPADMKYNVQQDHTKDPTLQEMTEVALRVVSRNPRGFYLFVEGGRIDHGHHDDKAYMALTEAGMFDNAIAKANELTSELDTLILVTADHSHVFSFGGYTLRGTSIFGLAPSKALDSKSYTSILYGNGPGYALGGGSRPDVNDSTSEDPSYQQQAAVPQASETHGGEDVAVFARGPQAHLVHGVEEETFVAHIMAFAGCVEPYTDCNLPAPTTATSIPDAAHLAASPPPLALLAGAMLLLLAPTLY

Carbonic anhydrase 2 = Carbonic anhydrase 2 (Bos taurus, UniProt P00921); test: Inhibition of bovine carbonic anhydrase 2 assessed as hydrolysis of p-nitrophenyl acetate after 30 mins by spectrophotometric method
Chain of Carbonic anhydrase 2 (P00921 whole entry): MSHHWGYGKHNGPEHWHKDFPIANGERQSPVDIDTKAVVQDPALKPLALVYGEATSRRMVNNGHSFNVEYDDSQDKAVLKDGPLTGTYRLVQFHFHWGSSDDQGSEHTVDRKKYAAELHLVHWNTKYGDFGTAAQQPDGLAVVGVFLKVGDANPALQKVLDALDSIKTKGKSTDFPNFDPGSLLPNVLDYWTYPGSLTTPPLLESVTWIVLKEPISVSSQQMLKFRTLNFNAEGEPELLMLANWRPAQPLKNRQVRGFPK

[3] = target: Carbonic anhydrase 2 (Bos taurus) (UniProt P00921); test: Inhibition of bovine carbonic anhydrase 2 assessed as hydrolysis of p-nitrophenyl acetate at 0.5 mM after 30 mins by spectrophotometric method
Chain of Carbonic anhydrase 2 (Bos taurus) (P00921 2-260 limits assumed): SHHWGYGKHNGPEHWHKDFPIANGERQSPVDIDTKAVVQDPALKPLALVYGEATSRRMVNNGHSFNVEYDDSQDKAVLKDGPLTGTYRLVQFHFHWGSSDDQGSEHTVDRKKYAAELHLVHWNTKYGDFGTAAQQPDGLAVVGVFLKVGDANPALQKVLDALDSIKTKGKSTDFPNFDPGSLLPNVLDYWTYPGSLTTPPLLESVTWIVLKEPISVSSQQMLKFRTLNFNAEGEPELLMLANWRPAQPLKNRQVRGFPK
How it was run: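 Bovine CA (50 U/well) in 50 mM Tris-sulfate pH 7.6 with 0.1 mM ZnCl2; compound at 0.5 mM in 1% DMSO; pre-incubated 10 min at 25 °C, pre-read at 348 nm; p-nitrophenyl acetate added to 0.6 mM final; 30 min at 25 °C, read at 348 nm.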

[4] = target: T2, Alkaline phosphatase, tissue-nonspecific isozyme (Bos taurus) (UniProt P09487); test: Inhibition of bovine kidney non-specific alkaline phosphatase using CDP-star chemiluminescent substrate assessed as change in luminescence at 0.2 mM by spectrophotometric method
T2 sequence (whole entry): T1 sequence (P09487 whole entry)
How it was run: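 Buffer: 8 M DEA pH 9.8, 2.5 mM MgCl2, 0.05 mM ZnCl2. Compound 0.2 mM, final DMSO 1% (v/v), with TNAP (1:800 dilution, 0.8 units/mL); pre-incubated 3–5 min at 37 °C, luminescence pre-read; CDP-star added to 110 µM final; 15 min at 37 °C, after-read. Percent inhibition vs uninhibited control; levamisole 2 mM per well as positive control.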

Row | Structure (SMILES) | Ki [1] | IC50 [1] | IC50 [2] | IC50 (Carbonic anhydrase 2; read-out: IC50) | inhibition [3] | inhibition [4] | IC50 (Carbonic anhydrase 2)
1 | c1ccc([C@H]2CN3CCSC3=N2)cc1 [LEVAMISOLE] | 1.81 µM |  |  |  |  |  | 
2 | NS(=O)(=O)c1ccc(CNS(=O)(=O)c2ccc(F)cc2)cc1 | 1.25 µM | 2.94 µM | 1.35 µM | 0.215 µM |  |  | 
3 | Cc1ccc(S(=O)(=O)NCCc2ccc(S(N)(=O)=O)cc2)cc1 | 17.6 µM | 41.2 µM | 2.96 µM | 0.241 µM |  |  | 
4 | Cc1ccc(S(=O)(=O)Nc2ccc(S(N)(=O)=O)cc2)cc1 | 91.9 µM | 222 µM | 14.5 µM | 0.057 µM |  |  | 
5 | NS(=O)(=O)c1ccc(NC(=O)c2ccccc2)cc1 | 16.6 µM | 70.1 µM | 3.05 µM |  | 48.4% |  | 
6 | NS(=O)(=O)c1ccc(NC(=O)c2ccc(F)cc2)cc1 | 25.1 µM | 58.6 µM | 5.91 µM |  | 47.3% |  | 
7 | Cc1ccc(S(=O)(=O)Nc2cccc(S(N)(=O)=O)c2)cc1 | 0.95 µM | 2.24 µM | 8.27 µM | 0.152 µM |  |  | 
8 | NS(=O)(=O)c1ccc(CNC(=O)c2ccccc2)cc1 | 0.918 µM | 2.87 µM | 4.45 µM | 0.691 µM |  |  | 
9 | NS(=O)(=O)c1ccc(CCNC(=O)c2ccccc2)cc1 | 3.96 µM | 10.3 µM | 0.429 µM | 0.544 µM |  |  | 
10 | Cc1ccc(S(=O)(=O)Nc2ccccc2)cc1 | 0.07 µM | 0.18 µM | 9.15 µM |  |  |  | 
11 | NS(=O)(=O)c1cccc(NC(=O)c2ccc(F)cc2)c1 | 16.2 µM | 55.6 µM | 9.75 µM |  | 36.4% |  | 
12 | NS(=O)(=O)c1ccc(CNC(=O)c2ccc(F)cc2)cc1 | 0.299 µM | 0.613 µM | 1.18 µM | 0.821 µM |  |  | 
13 | NS(=O)(=O)c1cccc(NS(=O)(=O)c2ccc(F)cc2)c1 | 0.06 µM | 0.15 µM | 1.27 µM | 0.1 µM |  |  | 
14 | NS(=O)(=O)c1ccc(CCNC(=O)c2ccc(F)cc2)cc1 | 4.51 µM | 22.5 µM | 6.73 µM | 0.656 µM |  |  | 
15 | NS(=O)(=O)c1ccc(CCNS(=O)(=O)c2ccc(F)cc2)cc1 |  |  | 11.7 µM | 0.035 µM |  | 44.1% | 
16 | CCOc1ccc(NS(=O)(=O)c2ccc(C)cc2)cc1 | 0.128 µM | 0.31 µM | 30.1 µM |  |  |  | Not Active
17 | Cc1ccc(S(=O)(=O)NCc2ccc(S(N)(=O)=O)cc2)cc1 | 0.05 µM | 0.115 µM | 0.14 µM | 0.134 µM |  |  | 
18 | CCOc1ccc(NS(=O)(=O)c2ccc(F)cc2)cc1 |  |  | 0.72 µM |  |  | 39.5% | Not Active
19 | NS(=O)(=O)c1ccc(NS(=O)(=O)c2ccc(F)cc2)cc1 | 1.39 µM | 3.26 µM | 1.13 µM | 0.1 µM |  |  | 

— ChEMBL document CHEMBL3399968, “Diarylsulfonamides and their bioisosteres as dual inhibitors of alkaline phosphatase and carbonic anhydrase: Structure activity relationship and molecular modelling studies” (Bioorg Med Chem, 2015)
